From ChEMBL document CHEMBL2331265, “Physangulidine A, a withanolide from Physalis angulata, perturbs the cell cycle and induces cell death by apoptosis in prostate cancer cells” (2013)
Active and inactive are the calls of the source. No cut-off for these calls is given here.

Key:
DU-145 [1] = assay: Induction of apoptosis in human DU145 cells using annexin V and propidium iodide staining at 5 uM after 24 hrs by flow cytometric analysis; type: functional
Summary of the method: (§1)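 DU145 plated at 2 × 10^5 per well and adhered 18 h. Then 5 or 10 μM compound, DMSO or untreated, for 24, 48 or 72 h. Trypsinized, PBS-washed, stained with annexin V-FITC plus propidium iodide. By flow cytometry, quadrants scored as viable, apoptotic (annexin+/PI−), necrotic (PI+ only) or late apoptotic/necrotic (double positive).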

DU-145 [2] = assay: Induction of apoptosis in human DU145 cells assessed as viable cells at 10 uM after 72 hrs using annexin V and propidium iodide staining by flow cytometric analysis relative to control; type: functional; conditions: DU-145, 72 h, read-out: Activity; summary of the method: as §1
DU-145 [3] = assay: Induction of apoptosis in human DU145 cells using annexin V and propidium iodide staining at 5 uM after 72 hrs by flow cytometric analysis; type: functional; summary of the method: as §1
DU-145 [4] = assay: Cell cycle arrest in human DU145 cells assessed as accumulation at G2/M phase at 10 uM after 48 hrs using propidium iodide staining by flow cytometry (reference value: 36%); type: functional
DU-145 [5] = assay: Inhibition of mitosis in human DU145 cells assessed as condensed chromosomes and mitotic spindles formation at 10 uM after 24 hrs by fluorescent microscopy; type: functional, cell-based
Summary of the method: (§2)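 DU145 plated at 2.5 × 10^4 on glass coverslips, 18 h. Then 10 μM compound for 24 or 48 h, or DMSO for 48 h. Fixed in 4% paraformaldehyde, permeabilized with 0.1% Triton X-100, blocked with 3% BSA. Stained with Alexa Fluor 488 anti-α-tubulin (60 min) and DAPI, then imaged by confocal microscopy for aberrant mitotic figures.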

DU-145 [6] = assay: Cell cycle arrest in human DU145 cells assessed as accumulation at G1 phase at 10 uM after 48 hrs using propidium iodide staining by flow cytometry (reference value: 37%); type: functional
DU-145 [7] = assay: Cell cycle arrest in human DU145 cells assessed as accumulation at S phase at 10 uM after 24 hrs using propidium iodide staining by flow cytometry (reference value: 28%); type: functional
DU-145 [8] = assay: Induction of apoptosis in human DU145 cells using annexin V and propidium iodide staining at 5 uM after 48 hrs by flow cytometric analysis; type: functional; summary of the method: as §1
DU-145 [9] = assay: Cell cycle arrest in human DU145 cells assessed as accumulation at G2/M phase at 10 uM after 24 hrs using propidium iodide staining by flow cytometry (reference value: 31%); type: functional
DU-145 [10] = assay: Induction of apoptosis in human DU145 cells assessed as viable cells at 10 uM after 48 hrs using annexin V and propidium iodide staining by flow cytometric analysis relative to control; type: functional; conditions: DU-145, 48 h, read-out: Activity; summary of the method: as §1
DU-145 [11] = assay: Induction of apoptosis in human DU145 cells assessed as caspase-3 activation at 10 uM after 24 hrs by immunoblotting; type: functional, cell-based
Summary of the method: (§3)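 Cells treated with 10 μM compound or DMSO over a time course. Lysed in Tris/NaCl/EDTA/deoxycholate/IGEPAL buffer, pH 7.5, with protease and phosphatase inhibitors. Protein measured by BCA and equal amounts immunoblotted. Membranes blocked in 5% milk, then probed overnight at 4 °C with anti-PARP-1 (200 ng/mL; full length 116 kDa, cleaved 89 kDa) or anti-cleaved caspase-3 (1:1000). GAPDH loading control, chemiluminescent detection.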

DU-145 [12] = assay: Induction of apoptosis in human DU145 cells assessed as late apoptotic cells at 10 uM after 24 hrs using annexin V and propidium iodide staining by flow cytometric analysis relative to control; type: functional; summary of the method: as §1
DU-145 [13] = assay: Induction of apoptosis in human DU145 cells assessed as caspase-3 activation at 10 uM after 48 to 72 hrs by immunoblotting; type: functional, cell-based; summary of the method: as §3
DU-145 [14] = assay: Induction of apoptosis in human DU145 cells assessed as PARP-1 cleavage at 10 uM after 24 hrs by immunoblotting; type: functional, cell-based; summary of the method: as §3
DU-145 [15] = assay: Cell cycle arrest in human DU145 cells assessed as accumulation at S phase at 10 uM after 48 hrs using propidium iodide staining by flow cytometry (reference value: 25%); type: functional
DU-145 [16] = assay: Induction of apoptosis in human DU145 cells assessed as DNA fragmentation formation at 10 uM after 48 to 72 hrs […]; type: functional, cell-based
Summary of the method: (§4)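 Cells (2 × 10^6, adherent plus floating) collected after 10 μM compound or DMSO. Lysed in 1% NP-40/EDTA/Tris, treated with RNase A (1 h, 37 °C) then proteinase K (1 h, 50 °C). Phenol–chloroform extracted, precipitated with isopropanol. Run on a 1.8% agarose gel, ethidium bromide stained, UV read for the oligonucleosomal DNA ladder.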

DU-145 [17] = assay: Induction of apoptosis in human DU145 cells assessed as late apoptotic cells at 10 uM after 72 hrs using annexin V and propidium iodide staining by flow cytometric analysis relative to control; type: functional; summary of the method: as §1
DU-145 [18] = assay: Induction of apoptosis in human DU145 cells assessed as viable cells at 10 uM after 24 hrs using annexin V and propidium iodide staining by flow cytometric analysis relative to control; type: functional; conditions: DU-145, 24 h, read-out: Activity; summary of the method: as §1
DU-145 [19] = assay: Induction of apoptosis in human DU145 cells assessed as necrotic cells at 10 uM after 48 hrs using annexin V and propidium iodide staining by flow cytometric analysis relative to control; type: functional; summary of the method: as §1
DU-145 [20] = assay: Induction of apoptosis in human DU145 cells assessed as early apoptotic cells at 10 uM after 72 hrs using annexin V and propidium iodide staining by flow cytometric analysis relative to control; type: functional; summary of the method: as §1
DU-145 [21] = assay: Induction of apoptosis in human DU145 cells assessed as PARP-1 cleavage at 10 uM after 48 to 72 hrs by immunoblotting; type: functional, cell-based; summary of the method: as §3
DU-145 [22] = assay: Induction of apoptosis in human DU145 cells assessed as early apoptotic cells at 10 uM after 24 hrs using annexin V and propidium iodide staining by flow cytometric analysis relative to control; type: functional; summary of the method: as §1
PC-3 [23] = assay: Induction of apoptosis in human PC3 cells assessed as DNA fragmentation formation at 10 uM after 48 to 72 hrs […]; type: functional, cell-based; summary of the method: as §4
DU-145 [24] = assay: Cell cycle arrest in human DU145 cells assessed as accumulation at G1 phase at 10 uM after 24 hrs using propidium iodide staining by flow cytometry (reference value: 39%); type: functional
PC-3 [25] = assay: Induction of apoptosis in human PC3 cells assessed as caspase-3 activation at 10 uM after 24 to 72 hrs by immunoblotting; type: functional, cell-based; summary of the method: as §3
DU-145 [26] = assay: Induction of apoptosis in human DU145 cells assessed as late apoptotic cells at 10 uM after 48 hrs using annexin V and propidium iodide staining by flow cytometric analysis relative to control; type: functional; summary of the method: as §1
DU-145 [27] = assay: Induction of apoptosis in human DU145 cells assessed as necrotic cells at 10 uM after 72 hrs using annexin V and propidium iodide staining by flow cytometric analysis relative to control; type: functional; summary of the method: as §1
DU-145 [28] = assay: Induction of apoptosis in human DU145 cells assessed as necrotic cells at 10 uM after 24 hrs using annexin V and propidium iodide staining by flow cytometric analysis relative to control; type: functional; summary of the method: as §1
DU-145 [29] = assay: Antiproliferative activity against human DU145 cells at 10 uM; type: functional, cell-based
Summary of the method: (§5)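 DU145 in DMEM and PC3 in F-12K, each with 10% FBS and penicillin/streptomycin, at 37 °C, 5% CO2. Compound added directly to the medium. Antiproliferative activity read after three days of treatment.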

PC-3 [30] = assay: Induction of apoptosis in human PC3 cells assessed as PARP-1 cleavage at 10 uM after 24 to 72 hrs by immunoblotting; type: functional, cell-based; summary of the method: as §3
DU-145 [31] = assay: Antiproliferative activity against human DU145 cells by SRB assay; type: functional
DU-145 [32] = assay: Induction of apoptosis in human DU145 cells assessed as early apoptotic cells at 10 uM after 48 hrs using annexin V and propidium iodide staining by flow cytometric analysis relative to control; type: functional; summary of the method: as §1
PC-3 [33] = assay: Inhibition of colony formation in human PC3 cells at 2.5 to 10 uM after 10 days by clonogenic assay; type: functional, cell-based
Summary of the method: (§6)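 DU145 or PC3 plated at 3 × 10^2 per well and adhered 18 h. Then 2.5, 5 or 10 μM compound, DMSO or medium alone. Grown 10 days until colonies were visible. Colonies fixed in 4% paraformaldehyde and stained with 0.25% crystal violet in 25% methanol.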

DU-145 [34] = assay: Inhibition of colony formation in human DU145 cells at 2.5 to 10 uM after 10 days by clonogenic assay; type: functional, cell-based; summary of the method: as §6
DU-145 [35] = assay: Induction of cell death in human DU145 cells at 10 uM after 72 hrs by trypan blue exclusion assay; type: functional
Summary of the method: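 DU145 left untreated, or given 10 μM compound or DMSO, for 72 h. All adherent and floating cells harvested, stained with trypan blue and counted at once. Result is % blue (nonviable) cells, mean of three independent experiments with standard error.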

PC-3 [36] = assay: Antiproliferative activity against human PC3 cells at 10 uM; type: functional, cell-based; summary of the method: as §5
DU-145 [37] = assay: Inhibition of mitosis in human DU145 cells assessed as abnormal mitosis at 10 uM after 48 hrs by fluorescent microscopy; type: functional, cell-based; summary of the method: as §2

C[C@@H]1CC[C@H]2[C@H]3[C@H](O[C@]4([C@]5(O)CC6(C)C(=O)OC5C[C@@]6(C)O)CC[C@@]31O4)[C@H]1O[C@]13CC=CC(=O)[C@]23C [PHYSANGULIDINE A]
Activity (DU-145 [1]): 5.2%
viability at 10 µM (DU-145 [2]): 24.9%
Activity (DU-145 [3]): 11.5%
Activity (DU-145 [4]): 66%
inhibition (DU-145 [5]): Active
Activity (DU-145 [6]): 7%
Activity (DU-145 [7]): 37%
Activity (DU-145 [8]): 9.2%
Activity (DU-145 [9]): 49%
viability at 10 µM (DU-145 [10]): 53.2%
Activity (DU-145 [11]): inactive
Activity (DU-145 [12]): 3.71%
Activity (DU-145 [13]): Active
Activity (DU-145 [14]): inactive
Activity (DU-145 [15]): 12%
Activity (DU-145 [16]): Active
Activity (DU-145 [17]): 28.4%
viability at 10 µM (DU-145 [18]): 88.1%
Activity (DU-145 [19]): 0.604%
Activity (DU-145 [20]): 46.4%
Activity (DU-145 [21]): Active
Activity (DU-145 [22]): 7.44%
Activity (PC-3 [23]): Active
Activity (DU-145 [24]): 8%
Activity (PC-3 [25]): Active
Activity (DU-145 [26]): 13.9%
Activity (DU-145 [27]): 0.308%
Activity (DU-145 [28]): 0.77%
inhibition (DU-145 [29]): Active
Activity (PC-3 [30]): Active
GI50 (DU-145 [31]): 3.6 µM
Activity (DU-145 [32]): 32.3%
inhibition (PC-3 [33]): Active
inhibition (DU-145 [34]): Active
Activity (DU-145 [35]): 90%
inhibition (PC-3 [36]): Active
inhibition (DU-145 [37]): Active
